Format in all cases: cell-based
For one experiment, the target named is D(2) dopamine receptor (Homo sapiens, UniProt P14416). The experiment is described as follows: Binding affinity towards human dopamine receptor D2 by the displacement of [3H]spiperone radioligand from the cloned receptor expressed in CHO cells. The method, boiled down:
(§1)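 Affinities are given as the geometric mean of 3–6 independent determinations; some values rest on only 2 determinations.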
For orientation: Loss of bound radioactivity is the signal in a displacement assay; it reports binding, not function.

Experiment [1] addresses 5-hydroxytryptamine receptor 7 (Homo sapiens, UniProt P34969). The experiment in a line: Binding affinity towards human 5-hydroxytryptamine 7 receptor by the displacement of [3H]-5-HT radioligand from the cloned receptor expressed in CHO cells.
Experiment [2] deals with T1, 5-hydroxytryptamine receptor 1A (Homo sapiens, UniProt P08908).
T1 sequence (P08908 whole entry): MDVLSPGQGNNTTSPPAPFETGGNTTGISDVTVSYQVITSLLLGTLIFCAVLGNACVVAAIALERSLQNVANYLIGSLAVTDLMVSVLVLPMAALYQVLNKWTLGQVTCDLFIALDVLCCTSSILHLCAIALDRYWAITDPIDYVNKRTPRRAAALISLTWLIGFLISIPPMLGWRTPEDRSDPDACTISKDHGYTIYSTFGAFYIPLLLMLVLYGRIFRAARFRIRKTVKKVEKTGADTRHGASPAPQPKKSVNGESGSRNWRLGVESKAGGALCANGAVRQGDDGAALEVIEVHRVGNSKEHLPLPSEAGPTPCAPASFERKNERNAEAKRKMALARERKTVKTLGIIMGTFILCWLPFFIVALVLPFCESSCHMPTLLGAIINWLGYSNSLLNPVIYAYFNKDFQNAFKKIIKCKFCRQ
The experiment in a line: Binding affinity towards human 5-hydroxytryptamine 1A receptor by the displacement of [3H]5-HT radioligand from the cloned receptor expressed in HeLa cells. The method, boiled down: as §1

Experiment [3] concerns the target 5-hydroxytryptamine receptor 2A (Homo sapiens, UniProt P28223). The experiment is described as follows: Binding affinity towards human 5-hydroxytryptamine 2A receptor by the displacement of [3H]ketanserin radioligand from the cloned receptor expressed in CHO cells. The method, boiled down: as §1

D(2) dopamine receptor, sequence (P14416 whole entry): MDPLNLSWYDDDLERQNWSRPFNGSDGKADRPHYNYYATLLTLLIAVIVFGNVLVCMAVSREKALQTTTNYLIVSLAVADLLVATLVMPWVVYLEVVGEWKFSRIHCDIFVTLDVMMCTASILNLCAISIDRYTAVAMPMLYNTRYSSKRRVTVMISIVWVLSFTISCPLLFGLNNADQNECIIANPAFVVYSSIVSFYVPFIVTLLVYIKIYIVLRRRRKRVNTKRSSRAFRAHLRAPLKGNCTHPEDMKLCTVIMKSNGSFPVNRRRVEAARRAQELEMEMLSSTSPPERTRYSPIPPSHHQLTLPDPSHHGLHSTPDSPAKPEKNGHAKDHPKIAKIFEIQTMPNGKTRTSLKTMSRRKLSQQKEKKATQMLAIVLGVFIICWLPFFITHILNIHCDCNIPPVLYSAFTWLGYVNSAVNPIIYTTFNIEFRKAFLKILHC
5-hydroxytryptamine receptor 2A, sequence (P28223 whole entry): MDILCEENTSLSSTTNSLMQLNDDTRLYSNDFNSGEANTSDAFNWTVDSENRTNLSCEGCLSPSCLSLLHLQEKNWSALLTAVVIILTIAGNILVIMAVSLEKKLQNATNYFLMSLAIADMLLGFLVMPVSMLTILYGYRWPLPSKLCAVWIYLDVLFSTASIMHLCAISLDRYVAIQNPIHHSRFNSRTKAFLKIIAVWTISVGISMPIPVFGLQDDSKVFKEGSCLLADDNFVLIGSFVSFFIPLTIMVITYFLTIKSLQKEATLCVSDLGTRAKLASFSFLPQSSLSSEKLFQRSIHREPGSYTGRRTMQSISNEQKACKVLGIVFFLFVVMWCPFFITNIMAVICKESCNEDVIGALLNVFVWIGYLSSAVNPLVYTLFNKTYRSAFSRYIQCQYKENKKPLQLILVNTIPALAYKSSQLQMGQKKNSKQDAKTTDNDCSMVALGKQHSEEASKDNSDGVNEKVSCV
5-hydroxytryptamine receptor 7, sequence (P34969 whole entry): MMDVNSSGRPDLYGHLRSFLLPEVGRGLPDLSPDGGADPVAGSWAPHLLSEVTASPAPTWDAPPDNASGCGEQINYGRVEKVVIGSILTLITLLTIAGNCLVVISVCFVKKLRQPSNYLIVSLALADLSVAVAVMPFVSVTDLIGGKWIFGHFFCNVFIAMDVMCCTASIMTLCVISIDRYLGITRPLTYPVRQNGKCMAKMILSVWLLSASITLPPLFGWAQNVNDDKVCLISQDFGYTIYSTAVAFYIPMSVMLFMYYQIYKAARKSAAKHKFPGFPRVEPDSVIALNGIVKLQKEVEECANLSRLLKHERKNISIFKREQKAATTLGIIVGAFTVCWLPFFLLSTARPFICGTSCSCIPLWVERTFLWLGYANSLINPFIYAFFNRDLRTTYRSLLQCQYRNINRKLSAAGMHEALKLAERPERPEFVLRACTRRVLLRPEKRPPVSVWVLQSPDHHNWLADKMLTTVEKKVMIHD

The Ki is a dissociation constant, usually derived from enzyme kinetics or from competition with a known ligand. A low value points to a stronger hold on the target. Compound `CN(C)CCSc1cccc(-c2ccccc2)n1` registered a Ki at D(2) dopamine receptor of 450 nM.
In the case of `CN(C)CCSc1nc(-c2ccccc2)cs1`, the Ki on D(2) dopamine receptor was > 1000 nM; in experiment [1], 12 nM; in experiment [2], 210 nM; in experiment [3] it was 640 nM.
`CN(C)CCSc1nc(-c2ccncc2)cs1`: the Ki on D(2) dopamine receptor is 130 nM; in experiment [1], 27 nM; in experiment [2], 90 nM; in experiment [3], > 200 nM.
The compound `Cc1sc(SCCN(C)C)nc1-c1ccccc1` displayed a Ki in experiment [1] of 170 nM.
As to `CN(C)CCSc1n[nH]c(-c2ccccc2)n1`, the affinity in experiment [1], expressed as Ki, was 1200 nM.
Regarding `CN(C)CCSc1cccc(C2CCCCC2)n1`, the Ki worked out at 1300 nM on D(2) dopamine receptor, 0.7 nM in experiment [1], 8.7 nM in experiment [2] and 230 nM in experiment [3].
On the same counts, the results for `CN(C)CCSc1cccc(Br)n1` are 870 nM, 4.1 nM, 37 nM and 270 nM.
As for `CN(C)CCSc1nc2ccccc2s1`, the Ki is > 1000 nM on D(2) dopamine receptor, 84 nM in experiment [1], 830 nM in experiment [2] and 1000 nM in experiment [3].
In turn, `CN(C)CCSc1ncc(-c2ccccc2)s1` yielded a Ki in experiment [1] of 3200 nM.
Same read-out and setting: next, `CN(C)CCSc1nccs1`: 6800 nM.
For `CN(C)CCSc1nc(C(C)(C)C)cs1`, the Ki was > 1000 nM on D(2) dopamine receptor, 22 nM in experiment [1], 2200 nM in experiment [2] and 1200 nM in experiment [3].
As for `CN(C)CCSc1nnc(-c2ccccc2)o1`, the Ki in experiment [1] was > 4000 nM.
`CN(C)CCSc1cccc(C2(O)CCCCC2)n1`: the Ki was > 1000 nM on D(2) dopamine receptor, 7.2 nM in experiment [1], 41 nM in experiment [2] and 480 nM in experiment [3].
On to `CN(C)CCSc1ccnc(-c2ccccc2)c1`, for which the Ki came to 100 nM in experiment [1] and 1200 nM in experiment [2].
